Tests used:
Mus musculus [1] = assay: Percent change from vehicle in locomotor activity in mice at 30 mg/kg (ip) in 1 h; assay type: functional
Rattus norvegicus [2] = assay: Effective dose for drug discrimination effect in rat (ip); assay type: functional
How it was run: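 Cocaine-trained rat drug discrimination, FR10, 10-min sessions. Compound in 0.5% methyl cellulose given ip 15 min before session, usually to 7-8 rats per dose. Doses were raised from ≤20% to ≥80% cocaine-lever choice, capped at 30 mg/kg, >50% loss of pressing, or side effects.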

Mus musculus [3] = assay: Percent change in locomotor activity in mice at 3 mg/kg i.p. in 2 h.; assay type: functional; settings: route intraperitoneal
How it was run: (§1)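 Mice habituated 1/2 h to photocell activity chambers, then injected ip with compound homogenized in 0.5% methyl cellulose (10 mL/kg); vehicle controls; N = 5 or 6 per dose. Photobeam interruptions recorded in 10-min bins for 4 h, grouped into 1-h bins; one-way ANOVA with Newman-Keuls post hoc test (p < 0.05).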

Mus musculus [4] = assay: Percent change from vehicle in locomotor activity in mice at 30 mg/kg (ip) in 3 h; assay type: functional
Mus musculus [5] = assay: Percent change from vehicle in locomotor activity in mice at 10 mg/kg (ip) in 1 h; assay type: functional
Rattus norvegicus [6] = assay: Drug discrimination effect of compound in rats, expressed as percent of rats choosing the cocaine lever at dose 17 mg/kg (ip); assay type: functional
Mus musculus [7] = assay: Percent change in locomotor activity in mice at 3 mg/kg i.p. in 3 h.; assay type: functional; settings: route intraperitoneal; how it was run: as §1
[8] = target: T1, Norepinephrine transporter (Rattus norvegicus, UniProt Q9WTR4); assay: Inhibition of norepinephrine transporter (NET) determined using [3H]nisoxetine radioligand.
T1 sequence (Q9WTR4 whole entry): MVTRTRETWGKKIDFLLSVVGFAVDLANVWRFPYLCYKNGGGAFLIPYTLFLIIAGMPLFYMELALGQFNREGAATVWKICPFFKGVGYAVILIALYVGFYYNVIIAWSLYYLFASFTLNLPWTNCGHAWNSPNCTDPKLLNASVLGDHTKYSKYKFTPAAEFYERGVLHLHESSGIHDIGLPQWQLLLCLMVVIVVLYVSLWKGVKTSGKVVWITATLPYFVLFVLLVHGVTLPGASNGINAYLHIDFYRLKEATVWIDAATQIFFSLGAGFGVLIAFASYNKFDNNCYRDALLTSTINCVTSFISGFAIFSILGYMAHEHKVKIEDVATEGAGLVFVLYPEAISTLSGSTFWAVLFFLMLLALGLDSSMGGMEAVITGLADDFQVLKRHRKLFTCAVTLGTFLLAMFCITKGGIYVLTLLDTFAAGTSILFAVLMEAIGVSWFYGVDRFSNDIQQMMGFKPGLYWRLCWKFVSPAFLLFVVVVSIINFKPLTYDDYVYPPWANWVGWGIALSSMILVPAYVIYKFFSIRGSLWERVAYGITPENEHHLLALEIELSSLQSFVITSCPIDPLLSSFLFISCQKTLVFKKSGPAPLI
How it was run: (§2)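 Competition binding at the NET with 0.5 nM [3H]nisoxetine (final concentration). Other procedures follow earlier published methods.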

[9] = target: T2, Sodium-dependent serotonin transporter (Rattus norvegicus, UniProt P31652); assay: Inhibitory concentration required to inhibit serotonin transporter 5-HTT was determined by using [3H]paroxetine radioligand
T2 sequence (P31652 whole entry): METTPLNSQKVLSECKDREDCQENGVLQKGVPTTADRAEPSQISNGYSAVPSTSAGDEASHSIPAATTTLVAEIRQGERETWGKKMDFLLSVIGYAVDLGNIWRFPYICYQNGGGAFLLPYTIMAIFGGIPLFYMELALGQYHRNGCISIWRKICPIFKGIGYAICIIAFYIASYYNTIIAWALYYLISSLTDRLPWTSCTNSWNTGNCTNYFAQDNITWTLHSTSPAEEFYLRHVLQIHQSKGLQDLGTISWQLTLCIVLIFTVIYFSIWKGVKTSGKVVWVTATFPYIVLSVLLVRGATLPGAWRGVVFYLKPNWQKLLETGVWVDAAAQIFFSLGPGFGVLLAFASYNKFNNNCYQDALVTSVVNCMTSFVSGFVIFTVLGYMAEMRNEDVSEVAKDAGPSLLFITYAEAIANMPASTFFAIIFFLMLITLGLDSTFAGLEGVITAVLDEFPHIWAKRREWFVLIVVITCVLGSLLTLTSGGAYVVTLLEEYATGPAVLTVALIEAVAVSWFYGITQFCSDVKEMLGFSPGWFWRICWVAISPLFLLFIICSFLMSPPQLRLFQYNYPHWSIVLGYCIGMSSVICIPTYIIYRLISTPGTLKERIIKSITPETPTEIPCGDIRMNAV
How it was run: (§3)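 Competition binding at the 5-HTT with 0.2 nM [3H]paroxetine (final concentration). Other procedures follow earlier published methods.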

Mus musculus [10] = assay: Percent change from vehicle in locomotor activity in mice at 10 mg/kg (ip) in 3 h; assay type: functional
Mus musculus [11] = assay: Percent change from vehicle in locomotor activity in mice at 10 mg/kg (ip) in 4 h; assay type: functional
Mus musculus [12] = assay: Percent change from vehicle in locomotor activity in mice at 30 mg/kg (ip) in 2 h; assay type: functional
Rattus norvegicus [13] = assay: Drug discrimination effect of compound in rats, expressed as percent of rats choosing the cocaine lever at dose 30 mg/kg (ip); assay type: functional
Mus musculus [14] = species: Mus musculus; assay: Effective dose for locomotor activity in mice in the peak hour.; assay type: functional
[15] = target: T2, Sodium-dependent serotonin transporter; assay: Binding affinity towards serotonin transporter 5-HTT was determined using [3H]paroxetine radioligand.; how it was run: as §3
Mus musculus [16] = assay: Percent change in locomotor activity in mice at 3 mg/kg i.p. in 4 h.; assay type: functional; settings: route intraperitoneal; how it was run: as §1
Mus musculus [17] = species: Mus musculus; assay: Hour 1 ratio to cocaine was determined for locomotor activity in mice; assay type: functional
[18] = target: Sodium-dependent dopamine transporter (Rattus norvegicus, UniProt P23977); assay: Inhibitory concentration required to inhibit dopamine transporter DAT was determined by using [3H]WIN-35428 radioligand
Chain of Sodium-dependent dopamine transporter (P23977 whole entry): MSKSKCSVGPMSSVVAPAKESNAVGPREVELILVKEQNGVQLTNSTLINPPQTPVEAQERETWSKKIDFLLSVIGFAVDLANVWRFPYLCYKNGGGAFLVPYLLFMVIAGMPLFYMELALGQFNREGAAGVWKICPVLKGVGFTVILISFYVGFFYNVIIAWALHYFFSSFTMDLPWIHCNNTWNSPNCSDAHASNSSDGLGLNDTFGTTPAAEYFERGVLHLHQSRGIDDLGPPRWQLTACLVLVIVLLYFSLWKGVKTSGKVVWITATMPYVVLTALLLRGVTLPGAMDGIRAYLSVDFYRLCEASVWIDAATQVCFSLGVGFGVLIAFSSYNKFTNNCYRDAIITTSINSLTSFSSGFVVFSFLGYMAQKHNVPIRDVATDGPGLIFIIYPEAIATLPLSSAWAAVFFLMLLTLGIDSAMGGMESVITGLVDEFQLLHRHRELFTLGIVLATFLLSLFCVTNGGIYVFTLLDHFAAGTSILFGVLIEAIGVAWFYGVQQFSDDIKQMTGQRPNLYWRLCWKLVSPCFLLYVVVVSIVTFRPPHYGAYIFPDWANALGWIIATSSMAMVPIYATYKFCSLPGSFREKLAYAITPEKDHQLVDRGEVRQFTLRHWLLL
How it was run: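 Competition binding at the DAT with 0.5 nM [3H]WIN35,428 (final concentration). Other procedures follow earlier published methods.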

Mus musculus [19] = assay: Percent change from vehicle in locomotor activity in mice at 10 mg/kg (ip) in 2 h; assay type: functional
Mus musculus [20] = assay: Percent change from vehicle in locomotor activity in mice at 30 mg/kg (ip) in 4 h; assay type: functional
Mus musculus [21] = assay: Percent change in locomotor activity in mice at 3 mg/kg i.p. in 1 h.; assay type: functional; settings: route intraperitoneal; how it was run: as §1
Rattus norvegicus [22] = assay: Drug discrimination effect of compound in rats, expressed as percent of rats choosing the cocaine lever at dose 5.6 mg/kg (ip); assay type: functional
[23] = target: T1, Norepinephrine transporter; assay: Binding affinity towards norepinephrine transporter was determined using [3H]nisoxetine radioligand.; how it was run: as §2
Rattus norvegicus [24] = assay: Drug discrimination effect of compound in rats, expressed as percent of rats choosing the cocaine lever at dose 0.17 mg/kg (ip); assay type: functional
Mus musculus [25] = assay: Percent change from vehicle in locomotor activity in mice at 0.3 mg/kg (ip) in 3 h; assay type: functional
Rattus norvegicus [26] = assay: Drug discrimination effect of compound in rats, expressed as percent of rats choosing the cocaine lever at dose 0.56 mg/kg (ip); assay type: functional
Mus musculus [27] = assay: Percent change in locomotor activity in mice at 1 mg/kg i.p. in 2 h.; assay type: functional; settings: route intraperitoneal; how it was run: as §1
Rattus norvegicus [28] = assay: Drug discrimination effect of compound in rats, expressed as percent of rats choosing the cocaine lever at dose 1 mg/kg (ip); assay type: functional
Rattus norvegicus [29] = assay: Drug discrimination effect of compound in rats, expressed as percent of rats choosing the cocaine lever at dose 0.1 mg/kg (ip); assay type: functional
Mus musculus [30] = assay: Percent change in locomotor activity in mice at 1 mg/kg i.p. in 4 h.; assay type: functional; settings: route intraperitoneal; how it was run: as §1
Mus musculus [31] = assay: Percent change from vehicle in locomotor activity in mice at 0.3 mg/kg (ip) in 2 h; assay type: functional
Mus musculus [32] = assay: Percent change from vehicle in locomotor activity in mice at 0.3 mg/kg (ip) in 4 h; assay type: functional
Rattus norvegicus [33] = assay: Drug discrimination effect of compound in rats, expressed as percent of rats choosing the cocaine lever at dose 0.3 mg/kg (ip); assay type: functional
Mus musculus [34] = assay: Percent change from vehicle in locomotor activity in mice at 0.3 mg/kg (ip) in 1 h; assay type: functional
Mus musculus [35] = assay: Percent change in locomotor activity in mice at 1 mg/kg i.p. in 1 h.; assay type: functional; settings: route intraperitoneal
Mus musculus [36] = assay: Percent change locomotor activity in mice at 1 mg/kg i.p. in 3 h.; assay type: functional; settings: route intraperitoneal; how it was run: as §1
Rattus norvegicus [37] = assay: Drug discrimination effect of compound in rats, expressed as percent of rats choosing the cocaine lever at dose 1.7 mg/kg (ip); assay type: functional
Rattus norvegicus [38] = assay: Drug discrimination effect of compound in rats, expressed as percent of rats choosing the cocaine lever at dose 10 mg/kg (ip); assay type: functional

| SMILES | ED50 (Rattus norvegicus [2]) [mg/kg] | Change (Mus musculus [3]) [%] | Change (Mus musculus [7]) [%] | IC50 [8] [nM] | IC50 [9] [nM] | ED50 (Mus musculus [14]) [mg/kg] | Ki [15] [nM] | Change (Mus musculus [16]) [%] | Ratio (Mus musculus [17]) | IC50 [18] [nM] | Change (Mus musculus [21]) [%] | Ki [23] [nM] | Change (Mus musculus [25]) [%] | Change (Mus musculus [27]) [%] | Drug discrimination effect (Rattus norvegicus [28]) [%] | Change (Mus musculus [30]) [%] | Change (Mus musculus [31]) [%] | Change (Mus musculus [32]) [%] | Drug discrimination effect (Rattus norvegicus [33]) [%] | Change (Mus musculus [34]) [%] | further results |
| --- | --- | --- | --- | --- | --- | --- | --- | --- | --- | --- | --- | --- | --- | --- | --- | --- | --- | --- | --- | --- | --- |
| COc1ccc(-c2cc(C3C(c4ccc(C)cc4)CC4CCC3N4C)on2)cc1 (stereo unspecified) | 11 | 32 | 27 | 756 | 4030 | 12.8 | 366 | 30 | 0.6 | 3.93 | 73 | 455 | – | – | – | – | – | – | – | – | Change (Mus musculus [1]): 290%; Change (Mus musculus [4]): 430%; Change (Mus musculus [5]): 187%; Drug discrimination effect (Rattus norvegicus [6]): 43%; Change (Mus musculus [10]): 65%; Change (Mus musculus [11]): 34%; Change (Mus musculus [12]): 235%; Drug discrimination effect (Rattus norvegicus [13]): 83%; Change (Mus musculus [19]): 115%; Change (Mus musculus [20]): 483%; Drug discrimination effect (Rattus norvegicus [22]): 0% |
| CN1C2CCC1C(c1ccno1)C(c1ccc(Cl)cc1)C2 (stereo unspecified) | 0.41 | 137 | -40 | 87 | 91 | 1.2 | 8.2 | -71 | 1.1 | 0.77 | 486 | 52 | 70 | 284 | 100 | 182 | 86 | -20 | 63 | 57 | Drug discrimination effect (Rattus norvegicus [24]): 29%; Drug discrimination effect (Rattus norvegicus [26]): 25%; Drug discrimination effect (Rattus norvegicus [29]): 13%; Change (Mus musculus [35]): 186%; Change (Mus musculus [36]): 345% |
| Cc1ccc(C2CC3CCC(C2c2cc(-c4ccc(F)cc4)no2)N3C)cc1 (stereo unspecified) | 7.27 | 80 | 148 | 917 | > 100000 | 6.3 | – | 140 | 0.4 | 6.45 | 105 | 552 | – | – | – | – | – | – | – | – | Change (Mus musculus [1]): 192%; Change (Mus musculus [4]): 387%; Change (Mus musculus [5]): 117%; Drug discrimination effect (Rattus norvegicus [6]): 88%; Change (Mus musculus [10]): 84%; Change (Mus musculus [11]): 148%; Change (Mus musculus [12]): 383%; Drug discrimination effect (Rattus norvegicus [37]): 0%; Change (Mus musculus [19]): 268%; Change (Mus musculus [20]): 179%; Drug discrimination effect (Rattus norvegicus [22]): 25%; Drug discrimination effect (Rattus norvegicus [38]): 25% |
| CCc1cc(C2C(c3ccc(C)cc3)CC3CCC2N3C)on1 (stereo unspecified) | 0.82 | 893 | 725 | 299 | 6400 | 0.9 | 582 | 81 | 1.4 | 1.62 | 613 | 180 | 173 | 489 | 75 | 48 | 99 | -72 | 0 | 34 | Drug discrimination effect (Rattus norvegicus [26]): 14%; Drug discrimination effect (Rattus norvegicus [37]): 100%; Change (Mus musculus [35]): 449%; Change (Mus musculus [36]): 222% |
| Cc1ccc(C2CC3CCC(C2c2ccno2)N3C)cc1 (stereo unspecified) | 0.19 | 666 | 571 | – | 414 | 1 | 38 | 125 | – | 1.37 | 698 | – | 136 | 214 | 100 | -32 | -12 | -28 | 83 | -13 | Drug discrimination effect (Rattus norvegicus [24]): 43%; Drug discrimination effect (Rattus norvegicus [29]): 0%; Change (Mus musculus [35]): 319%; Change (Mus musculus [36]): 48% |
